M1 antag: blocks the rat M1 muscarinic receptor response to acetylcholine. CHO-M1 cells, Fluo-4 calcium, ACh EC80 antagonist mode; active compounds read low. B-score at 10 µM. 64,000 compounds, 3.4% hits. AID 628;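 active means calcium fluorescence response, raw or row-and-column corrected B-score, differing from the plate sample mean either way at a set confidence level, mostly lower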
JNK3 blocker: JNK3 (human) kinase inhibition. purified JNK3 kinase activity, HTS. AID 746. 60,000 compounds, 0.61% hits. inhibition, % at 8 µM. P53779; in the data active means inhibition above about 17%;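 further: 0% = DMSO and 100% = reference inhibitor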
Jurkat viability: cytotoxicity toward Jurkat cells | 56,000 compounds, 1.2% hits | AID 463 | inhibition, % at 4 µM | Jurkat E6.1 viability, ATP luminescence, 48 h;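 active means inhibition above the mean inhibition of all tested compounds plus 3 SD, cut at about 28% in these data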
M1 ag: M1 muscarinic receptor agonism; B-score at 10 µM; 64,000 compounds, 3% hits; CHO-M1 cells, Fluo-4 calcium fluorescence, agonist mode; active compounds read high; AID 626;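 active means fluorescence rise, raw or as B-score row- and column-corrected plate score, outside the 99.7% band of its plate's samples, either direction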
S1P3 ag: agonists of human S1P3 receptor; activation, % at 4.5 µM; 60,000 compounds, 0.1% hits; AID 373; S1P3 NFAT-BLA reporter cells, agonism, FRET ratio; relative to 1 µM S1P, basal subtracted; Q99500;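 active means activation above the screen-wide mean plus 3 SD, cut at about 4.5% in these data, passing the limit was not always enough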
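Measure – % activation relative to 1 µM S1P (100%), per plate · System – stable CHO line with human S1P3, Gα16, NFAT-BLA reporter · Timing – cells plated overnight, compound 4 h 37 °C, substrate 2 h RT · Technique – fluorescent BLA substrate, ex 405 nm, em 460/535 nm ratio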
S1P1 ag pot: agonists and agonism potentiators of human S1P1 receptor. S1P1 CRE-bla cells, forskolin, beta-lactamase FRET, potentiator mode; S1P1 agonist co-added at EC20, 2 nM; 100% = saturating reference agonist, 0% = basal. activation, % at 9.5 µM. 56,000 compounds, 0.57% hits. AID 449;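 active means activation above a cutoff set at the mean activation of all tested compounds plus 3 SD, cut at about 54% in these data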;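 further: forskolin at 4 µM as EC80 and the EC20 agonist is SEW2871; 100% = SEW2871 at its EC100 plus forskolin at EC80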
Target sequence (P21453 whole entry, looked up): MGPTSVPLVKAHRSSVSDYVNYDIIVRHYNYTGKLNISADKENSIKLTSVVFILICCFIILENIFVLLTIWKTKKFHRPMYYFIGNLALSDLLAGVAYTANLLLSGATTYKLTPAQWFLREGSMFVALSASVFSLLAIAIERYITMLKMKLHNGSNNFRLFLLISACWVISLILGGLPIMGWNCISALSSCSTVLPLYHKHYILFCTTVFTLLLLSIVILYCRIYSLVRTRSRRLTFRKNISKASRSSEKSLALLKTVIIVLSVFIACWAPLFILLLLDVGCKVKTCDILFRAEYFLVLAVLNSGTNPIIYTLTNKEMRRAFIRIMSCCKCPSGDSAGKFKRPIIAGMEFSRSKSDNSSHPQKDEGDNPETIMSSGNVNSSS
Numbers without * were called inactive; · = no result shown. Most compounds without a hit are left out; they make up all but 7.4% or so of the library.

SMILES	M1 antag	JNK3 blocker	Jurkat viability	M1 ag	S1P3 ag	S1P1 ag pot
COc1ccc(-c2cc(=O)oc3cc(OCc4nn[nH]n4)ccc23)cc1	0.076	-1	0	0.045	-1	16
CCOC(=O)C(C(=O)Nc1nccs1)C1CCCCC1 (stereo not drawn)	-0.67	3	-2	0.47	-2	-14
COc1ccc(Cl)c(N2CCN(CCCNC(=O)Nc3ccc(C)cc3)CC2)c1	-1.6	-1	2	-0.0052	-2	30
COCCOC(=O)c1c(C)oc2ccc(OC(=O)c3c(OC)cccc3OC)cc12	0.63	10	9	2.2	-1	-64
COc1ccc(OC)c(S(=O)(=O)N2CCC(C(=O)Nc3cccc(C)c3C)CC2)c1	-0.84	3	-2	-0.52	-2	-15
CN(C)C=NC(=O)/C(C#N)=C1\CCc2ccccc2N1	-0.13	47*	-5	0.087	-1	·
COc1ccc(Cn2nnnc2C(c2ccccc2)N2CCN(C3CCCC3)CC2)cc1 (stereo not drawn)	1.9*	6	4	0.55	-1	-9
Cc1ccc2c(c1)C(N1CCCC1=O)CC(c1ccco1)N2 (stereo not drawn)	-0.02	-7	7	2.6*	-1	-11
COc1cccc(C2C(C(=O)c3cccs3)=C(O)C(=O)N2CCCn2ccnc2)c1OC (stereo not drawn)	0.048	2	-1	0.01	-1	·
CCCc1[nH][nH]c(=O)c1C(c1ccccc1)C(C#N)C#N (stereo not drawn)	1.2*	·	·	0.024	·	·
CCCn1c(=O)c(C(=O)Nc2c(C)n(C)n(-c3ccccc3)c2=O)c(O)c2ccccc21	-11*	-3	1	-0.013	-1	4
Cc1cc(C)n(-c2nc3ccccc3c(=O)n2OCC(=O)N(C)C)n1	0.044	5	0	-1.1	-1	-4
Cc1noc(/C=C/N(C)C)c1S(=O)(=O)N1CCc2ccccc21	1.3*	5	-1	1.2	0	72
COc1ccc(C2NC(=O)NC3=C2CCc2ccccc23)cc1 (stereo not drawn)	0.16	2	72*	6.9	-1	-17
CCn1c(SCC(=O)Nc2cc(OC)ccc2OC)nnc1C1CCCCC1	-0.12	-7	8	-0.11	0	7
Cc1nc2cc(N3CCCCC3)c(NC(=O)c3cccnc3)cc2c(=O)n1Cc1ccccc1	2.8*	-3	-6	-0.13	0	-1
Cc1ccc(C(=O)Nc2cccc(C(=O)NCc3ccccc3)c2)o1	-0.41	0	3	3.1*	-1	15
COC(=O)c1cn(CCOc2ccccc2)c2ccccc12	1.3	5	8	1.3	-1	-16
Cc1cc(NC(=O)CSc2nnc(C3CC3)n2C)no1	-0.38	-4	2	0.27	-1	-35
CCOc1ccccc1NC(=O)COc1cccc(-n2cnnn2)c1	0.41	23*	10	0.75	1	-7
CCOC(=O)c1c(C)oc2c1c(C=NC1CCS(=O)(=O)C1)c(O)c1ccccc12 (stereo not drawn)	0.36	-5	2	0.0088	-2	-6
CCSc1nc(N2CCOCC2)c2c(c1C#N)CCCC2	0.23	-6	-1	0.3	4.7*	54
CC(=O)NC(c1ccco1)c1ccc2cccnc2c1O (stereo not drawn)	0.6	1	74*	-0.21	-1	-9
COc1ccccc1-c1nc(-c2cccc(C)c2)no1	0.43	-5	2	0.18	-1	99*
COc1ccc(-c2nc(-c3cccs3)c(-c3cccs3)[nH]2)cc1O	-0.3	-1	6	1.4	-1	-22
SMILES	M1 antag	JNK3 blocker	Jurkat viability	M1 ag	S1P3 ag	S1P1 ag pot
CCOc1ccc(/C(O)=C2/C(=O)C(=O)N(CCCn3ccnc3)C2c2cccs2)cc1Cl (stereo not drawn)	1.7	9	4	-0.051	-1	·
CCOC(=O)N1CCN(c2c(F)cc3[nH]c(=S)[nH]c3c2Br)CC1	-0.062	-2	85*	0.13	0	11
CCCCC(=O)Nc1ccc(C(=O)N2CCN(c3ccccc3OC)CC2)cc1	3.4*	-3	-5	-0.051	7	-30
CC(C)Cc1nnc(NS(=O)(=O)c2ccc(Cl)cc2)s1	0.014	13	2	0.65	0	12
O=C(CCCn1c(=O)[nH]c2ccccc2c1=O)N1CCN(c2ccccn2)CC1	0.83	12	5	-0.29	-1	15
COc1ccc(CCNc2oc(-c3ccccc3OC)nc2C#N)cc1	-2.1	-7	0	0.58	0	-14
CCOC(=O)Nc1cc(=O)c2ccccc2o1	-0.18	-1	90*	0.15	-1	4
COc1ccc(-c2csc(Cc3nnc4n3CCCCC4)n2)cc1	2.3*	1	4	0.84	0	11
CCCn1c(=O)c2ccccc2n2c(SCc3c(C(=O)OCC)oc4ccccc34)nnc12	-0.69	-3	-8	0.98	13*	-48
Cc1sc2nc3n(c(=O)c2c1C)CCCS3	0.63	13	-6	-0.39	0	-9
O=C(Nc1ccc(N2CCOCC2)c(Cl)c1)c1c(F)c(F)c(F)c(F)c1F	-0.24	-3	-2	-0.73	-1	·
Cc1ccccc1NC1C=CS(=O)(=O)C1 (stereo not drawn)	0.27	-2	3	-0.064	0	-4
C=CCN(CC=C)S(=O)(=O)c1ccc2nsnc2c1	-0.033	0	6	0.86	-1	-1
O=C(NC1CCCCC1)n1c(=O)oc2ccc(Cl)cc21	0.091	-5	5	-0.4	-1	-8
CCCc1cc(C(=O)Nc2sc(C)c(CC)c2C#N)no1	-0.4	3	7	0.014	-1	74*
COC(=O)c1ccccc1NC(=O)CSc1nc(O)cc(=O)n1C1CCCC1	0.69	-1	-5	44*	1	2
COc1cccc(C(=O)/C=C/Nc2cc(C)ccc2O)c1	-0.67	6	64*	-0.81	0	-29
N#C/C(=C(\O)c1ccco1)c1ccccn1	-1.7	19*	1	0.62	0	-36
COc1ccc(C(=O)N2CCCC(c3nc(-c4ccc(OC)c(OC)c4)no3)C2)c(OC)c1 (stereo not drawn)	-0.07	2	7	-0.35	-1	55
CCOC(=O)CSC1=C(C#N)C(c2ccc(C)s2)CC(=O)N1 (stereo not drawn)	0.32	3	86*	-0.16	0	-2
CN(C=O)CP(=O)(O)CCN1CCCC1=O	0.022	-2	-4	0.29	0	-17

Bioassay records from PubChem.
